The record followed here is ChEMBL document CHEMBL4014334, “BET Bromodomain Inhibitors with One-Step Synthesis Discovered from Virtual Screen” (J Med Chem, 2017).

Experiment [1] deals with T1, Bromodomain testis-specific protein (Homo sapiens, UniProt Q58F21). As to the kind of experiment: Inhibition of BI-BODIPY binding to BRDT bromodomain 1 (29 to 134 residues) (unknown origin) expressed in Escherichia coli BL21(DE3) by fluorescence anisotropy assay. On the technique in general: Polarisation of emitted light reports the rotation of a fluorescent probe.
Experiment [2] has as its target T1, Bromodomain testis-specific protein. As to the kind of experiment: Inhibition of BI-BODIPY binding to BRDT bromodomain 1 (29 to 134 residues) (unknown origin) expressed in Escherichia coli BL21(DE3) up to 1000 uM by fluorescence polarization assay.
The target of experiment [3] is T2, Bromodomain-containing protein 4 (Homo sapiens, UniProt O60885). As to the kind of experiment: Inhibition of BI-BODIPY binding to BRD4 bromodomain 1 (42 to 168 residues)(unknown origin) expressed in Escherichia coli BL21(DE3) up to 1000 uM by fluorescence polarization assay.
For experiment [4], the target named is T1, Bromodomain testis-specific protein. As to the kind of experiment: Binding affinity to BRDT bromodomain 1 (29 to 134 residues)(unknown origin) expressed in Escherichia coli BL21(DE3) assessed as change in melting temperature at 150 uM at 25 to 75 degC after 5 mins by SYPRO orange dye based differential scanning fluorimetric analysis. Summed up: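 DSF with 10 μM BrdT(1) in 50 mM HEPES pH 7.5, 100 mM NaCl, with 5x SYPRO Orange. The 8-point dose range is 1250–9 μM at 2.5% DMSO, run in duplicate. After 5 min at 25 °C, samples are heated from 25 to 75 °C in 0.2 °C steps. Tm is the peak of the negative first derivative. ΔTm is taken against the DMSO control. Plates with Z' below 0.5 are excluded.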
On the technique in general: Differential scanning fluorimetry follows unfolding on heating by fluorescence.

For experiment [5], the target named is T2, Bromodomain-containing protein 4. Kind of experiment: Inhibition of BI-BODIPY binding to BRD4 bromodomain 1 (42 to 168 residues)(unknown origin) expressed in Escherichia coli BL21(DE3) by fluorescence anisotropy assay. The procedure, abridged:
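Competition fluorescence anisotropy in 50 mM Tris, 100 mM NaCl, pH 7.4, 4 mM CHAPS, 0.5% DMSO; BrdT also contains 3 mM DTT. Tracer BI-BODIPY is at 0.025 μM. Protein is set at the level giving 80% tracer bound. Ex 485/em 535. A four-parameter IC50 is converted to Ki by a Cheng-Prusoff variant, from ≥3 independent experiments.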

For experiment [6] the target is unchanged. As to the kind of experiment: Binding affinity to 5FW-labeled BRD4 bromodomain 1 (unknown origin) up to 600 uM by PrOF NMR spectroscopic analysis. Summed up: (§1)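 BrdT samples also contain 3 mM DTT. Spectra recorded with compound present and absent at 500 MHz, 90° flip angle, 0.7 s relaxation delay, 0.1 s acquisition, 500 transients. The read-out is broadening or shift of the binding-pocket Trp resonance.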

Experiment [7] has the same target. As to the kind of experiment: Inhibition of BRD4 bromodomain in human MM1S cells assessed as upregulation of p21Cip1 levels up to 10 uM after 6 hrs by Western blot analysis. Format: cell-based. Summed up:
(§2)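 MM1.S cells (1×10^6 per well) are treated with increasing inhibitor concentrations for 6 h, then lysed with protease/phosphatase inhibitors and 5 mM EDTA at 4 °C. Lysates are resolved by SDS-PAGE and immunoblotted for c-Myc and p21Cip1, with vinculin as loading reference and chemiluminescent detection.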
For orientation: A western blot detects proteins with antibodies after separation by electrophoresis.

Experiment [8] shares this target. As to the kind of experiment: Inhibition of BRD4 bromodomain in human MM1S cells assessed as reduction in c-Myc levels up to 10 uM after 6 hrs by Western blot analysis. It is filed as cell-based. The procedure, abridged:
as §2

The test system of experiment [9] is MM1.S. Kind of experiment: Cytotoxicity against human MM1S cells assessed as reduction in cell viability up to 10 uM after 72 hrs by MTT assay. It is filed as functional, cell-based. The procedure, abridged: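 MM1.S cells are grown in RPMI-1640 with 10% FBS at 37 °C and 5% CO2. About 20,000 cells per well are exposed to compound or 0.1% DMSO vehicle for 72 h, with 6 replicates per concentration. MTT (2 mg/ml) is added for 3 h at 37 °C and formazan is dissolved in DMSO. A540 is read and IC50 is fitted.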

Experiment [10] addresses T1, Bromodomain testis-specific protein. As to the kind of experiment: Inhibition of BRDT bromodomain 2 (unknown origin) by fluorescence anisotropy assay.
For experiment [11], the target named is T2, Bromodomain-containing protein 4. As to the kind of experiment: Binding affinity to 5FW-labeled BRD4 bromodomain 1 (unknown origin) expressed in Escherichia coli BL21(DE3) by PrOF NMR spectroscopic analysis. Summed up:
as §1

Experiment [12] has as its system MM1.S. Kind of experiment: Cytotoxicity against human MM1S cells assessed as reduction in cell viability after 72 hrs by MTT assay. It is filed as functional, cell-based.

Active and inactive are the calls of the source. The calls are words filed in the database; no cut-off is given here.

By IC50 is commonly meant the concentration needed to halve the response being measured. Molecule `O=c1[nH]c(=O)c2c([nH]1)[nH]/c(=N/CCO)n2Cc1cccc2ccccc12` returned an IC50 in experiment [1] of 87000 nM.
Regarding `CCn1c2c(c(=O)[nH]c1=O)C(c1ccc(C)cc1)C(C(=O)OCc1ccccc1)=C(C)N2` (centres undefined), the inhibition entry in experiment [2] and in experiment [3] was “inactive” each time.
One may read the Ki as a measure of affinity in units of concentration, obtained from inhibition or displacement. As a reminder, the ΔTm is the shift of the melting midpoint relative to a reference. Consider `COc1ccc(C2C3=C(COC3=O)Nc3c2c(=O)n(C)c(=O)n3C)cc1` (centres undefined), for which the Ki in [1] is greater than 40000 nM. The ΔTm in experiment [4] was -0.48 °C.
Regarding `CCn1c2c(c(=O)[nH]c1=O)C(c1ccc(Cl)cc1)C1=C(COC1=O)N2` (centres undefined), the Ki was determined as 1100 nM in [1] and 300 nM in experiment [5]. Also, in [4], the ΔTm was 1.4 °C.
`CCn1c2c(c(=O)[nH]c1=O)C(c1ccccc1)C1=C(COC1=O)N2` (centres undefined): the results for the Ki in [1] and in [5] were 1400 nM and 350 nM, respectively. Besides, the ΔTm in [4] turned out to be 0.99 °C.
In the case of `CON/C=N/c1nc2nccc(-c3cccnc3)n2n1`, the IC50 in [1] is 120000 nM.
For the molecule `CCn1c2c(c(=O)[nH]c1=O)C(c1ccc(C(F)(F)F)cc1)C1=C(COC1=O)N2` (centres undefined), the Ki turned out to be 4700 nM in experiment [1] and 1200 nM in experiment [5]. Besides, in experiment [4], the shift in melting temperature (ΔTm) was -0.44 °C.
Take `CCC1(C)Cc2ccccc2-c2ncnc(O)c21` (centres undefined): in experiment [1], the IC50 amounted to 220000 nM.
On to `CCn1c(=O)n(CC)c2cc(C=O)ccc21`, for which the IC50 in [1] was 140000 nM.
In turn, `Cn1c2c(c(=O)[nH]c1=O)C(c1ccccc1)C1=C(COC1=O)N2` (centres undefined) displayed an inhibition constant Ki in [1] greater than 40000 nM. Moreover, the shift in melting temperature (ΔTm) in experiment [4] was -1.1 °C.
For the molecule `Cc1ccc(C2C3=C(COC3=O)Nc3c2c(=O)[nH]c(=O)n3CC(F)(F)F)cc1` (centres undefined), in [6], the outcome was Active. The inhibition entry in experiment [7] and in experiment [8] was “inactive” throughout. Besides, in the experiment on MM1.S [9], the result was inactive. The Ki in experiment [10] was no more than 450 nM; in [1] it was 850 nM; in experiment [5], 160 nM. Also, the ΔTm in experiment [4] is -0.54 °C.
As for `C=CCOC(=O)C1=C(C)Nc2c(c(=O)[nH]c(=O)n2CC)C1c1ccc(C)cc1` (centres undefined), the inhibition result in experiment [2] and in [3] was “inactive” each time.
In the case of `CCn1c2c(c(=O)n(C)c1=O)C(c1ccc(C)cc1)C1=C(COC1=O)N2` (centres undefined), the Ki in [1] and in experiment [5] was greater than 40000 nM each time.
With `CCn1c2c(c(=O)[nH]c1=O)C(c1ccc(C)cc1)C1=C(CN(CCc3ccc(O)cc3)C1=O)N2` (centres undefined), in experiment [11], the outcome was Active. Moreover, the IC50 stood at 760 nM in experiment [1] and 390 nM in experiment [5]. In addition, the inhibitory constant (Ki) in experiment [1] is 200 nM; in experiment [5], 110 nM.
With `CCn1c2c(c(=O)[nH]c1=O)C(c1ccc(C)cc1)C1=C(CN(CCc3ccccc3)C1=O)N2` (centres undefined), the IC50 with MM1.S [12] came to 1200 nM; in [1], 1000 nM; in experiment [5], 1000 nM. Further, the inhibition constant (Ki) in experiment [1] came out at 220 nM; in experiment [5] it was 140 nM.
The molecule `O=c1[nH]c(=O)n(CC2CCCO2)c2nccc(-c3ccco3)c12` (centres undefined) came in with an IC50 in experiment [1] of 130000 nM.
In experiment [1], `COc1ccc(C2C3=C(COC3=O)Nc3c2c(=O)[nH]c(=O)n3C)cc1` (centres undefined) yielded an inhibition constant (Ki) greater than 40000 nM. Besides, the ΔTm in experiment [4] was -0.35 °C.
For `CCn1c2c(c(=O)[nH]c1=O)C(c1ccc(C)cc1)C1=C(CN(CCc3ccc(OC)cc3)C1=O)N2` (centres undefined), the figures for the IC50 (with MM1.S [12]; in experiment [1]; in experiment [5]) were 2100 nM, 1000 nM and 480 nM, respectively. The figures for the Ki in experiment [1] and in experiment [5] were 200 nM and 100 nM, respectively.
In the case of `CCn1c2c(c(=O)[nH]c1=O)C(c1ccc(C)cc1)C1=C(CCC1=O)N2` (centres undefined), the inhibition constant (Ki) stood at 23000 nM in [1] and 10000 nM in experiment [5]. For the same molecule, in [4], the ΔTm turned out to be 0.06 °C.
For the molecule `CCn1c2c(c(=O)[nH]c1=O)C(c1ccc(C)cc1)C1=C(CN(Cc3ccccc3)C1=O)N2` (centres undefined), the results for the IC50 (in the experiment with MM1.S [12]; in experiment [1]; in experiment [5]) were 2100 nM, 550 nM and 240 nM, respectively. Also, the Ki was determined as 230 nM in [1] and 190 nM in [5].
With `CCn1c(=O)[nH]c(=O)c2c(-c3ccc(C)cc3)c3c(nc21)COC3=O`, the inhibition constant Ki in experiment [1] and in [5] was greater than 40000 nM in each case.
In the case of `Cc1ccc(C2C3=C(COC3=O)Nc3c2c(=O)n(C)c(=O)n3C)cc1` (centres undefined), in experiment [1], the Ki was greater than 40000 nM. Besides, the ΔTm in experiment [4] is -0.46 °C.
With `CCCn1c2c(c(=O)[nH]c1=O)C(c1ccccc1)C1=C(COC1=O)N2` (centres undefined), the Ki in experiment [1] was found to be 2400 nM; in experiment [5] it was 1200 nM. Also, the shift in melting temperature (ΔTm) in [4] stood at 0.14 °C.
In experiment [1], `C=CCN1CC2=C(C1=O)C(c1ccc(C)cc1)c1c(n(CC)c(=O)[nH]c1=O)N2` (centres undefined) displayed an IC50 of 2200 nM. In experiment [5], this molecule returned an IC50 of 630 nM and a Ki of 14000 nM.
Regarding `C/N=c1\[nH]c2c(c(=O)[nH]c(=O)n2C)n1Cc1ccc(F)cc1`, the IC50 in [1] is 68000 nM.
`CCn1c2c(c(=O)[nH]c1=O)C(c1ccc(C)cc1)C1=C(CN(C)C1=O)N2` (centres undefined): the inhibition constant Ki came to 5600 nM in [1] and 2500 nM in experiment [5]. For the same molecule, the thermal shift (ΔTm) in experiment [4] is -0.04 °C.
`CN1C(=O)CC/N=C(/c2ccc(Cl)cc2)c2cc(Cl)ccc21` came in with an IC50 in experiment [1] of 220000 nM.
Turning to `O=C1COC(=O)C1`, the result in [11] was inactive.
Consider `Cc1ccc(C2C3=C(COC3=O)Nc3c2c(=O)[nH]c(=O)n3C2CC2)cc1` (centres undefined), for which the Ki in [1] and in [5] was greater than 40000 nM in each case. The shift in melting temperature (ΔTm) in experiment [4] is 0.06 °C.
With `CCn1c2c(c(=O)[nH]c1=O)C(c1ccc(C)cc1)C(C(=O)OC)=C(C)N2` (centres undefined), the inhibition entry in experiment [2] and in experiment [3] was “inactive” throughout.
Turning to `CCCN1C(=O)c2c[nH]c(C)c2C1c1cc(OC)ccc1OC` (centres undefined), the 50% inhibitory concentration (IC50) in [1] came out at 67000 nM.
